≈ marks a conversion by molar mass, not a printed value.
Key:
Type in all cases: functional
ESM [1] = assay: Concentration required to cause 50% reduction in cellular DNA synthesis in ESM cells; conditions: Homo sapiens; read-out: MIC
In short: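 In ESM cells, cellular DNA synthesis was monitored by incorporation of [methyl-3H]dThd. The value is the concentration causing a 50% reduction in incorporation.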

ESM [2] = assay: Concentration required to cause a microscopically detectable alteration of normal cell morphology in ESM cells; conditions: Homo sapiens
In short: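 ESM cells were examined under the microscope. The value is the minimum concentration causing a microscopically detectable change in normal cell morphology.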

ESM [3] = assay: Concentration required to inhibit HSV-1 (F) induced cytopathogenicity in ESM cells by 50%; conditions: Homo sapiens; read-out: MIC
In short: (§1)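 Embryonic skin-muscle (ESM) cell cultures were infected with 100 CCID50 of virus (1 CCID50 being the infective dose for 50% of cultures).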

ESM [4] = assay: Concentration required to inhibit HSV-1 (KOS) induced cytopathogenicity in ESM cells by 50%; conditions: Homo sapiens; read-out: MIC; in short: as §1
ESM [5] = assay: Concentration required to inhibit HSV-1 (McIntyre) induced cytopathogenicity in ESM cells by 50%; conditions: Homo sapiens; read-out: MIC; in short: as §1
ESM [6] = assay: Concentration required to inhibit HSV-2(196) induced cytopathogenicity in ESM cells by 50%; conditions: Homo sapiens; read-out: MIC; in short: as §1
ESM [7] = assay: Concentration required to inhibit HSV-2(G) induced cytopathogenicity in ESM cells by 50%; conditions: Homo sapiens; read-out: MIC; in short: as §1
ESM [8] = assay: Concentration required to inhibit HSV-2(lyons) induced cytopathogenicity in ESM cells by 50%; conditions: Homo sapiens; read-out: MIC; in short: as §1
ESM [9] = assay: Concentration required to inhibit TK-HSV-1 (B2006) induced cytopathogenicity in ESM cells by 50%; conditions: Homo sapiens; in short: as §1
ESM [10] = assay: Concentration required to inhibit TK-HSV-1 ([…]) induced cytopathogenicity in ESM cells by 50%; conditions: Homo sapiens; in short: as §1
ESM [11] = assay: Concentration required to inhibit VV induced cytopathogenicity in ESM cells by 50%.; conditions: Homo sapiens; in short: as §1
HEL [12] = assay: Concentration required to inhibit CMV (AD-169) induced cytopathogenicity in HEL cells by 50%; conditions: Homo sapiens; read-out: MIC
HEL [13] = assay: Concentration required to inhibit CMV (Davis) induced cytopathogenicity in HEL cells by 50%; conditions: Homo sapiens
HEL [14] = assay: Concentration required to inhibit TK-VZV (07-1) induced cytopathogenicity in HEL cells by 50%; conditions: Homo sapiens; read-out: MIC
HEL [15] = assay: Concentration required to inhibit TK-VZV (YSR) induced cytopathogenicity in HEL cells by 50%; conditions: Homo sapiens
HEL [16] = assay: Concentration required to inhibit VZV (YS) induced cytopathogenicity in HEL cells by 50%; conditions: Homo sapiens; read-out: MIC
HEL [17] = assay: Concentration required to inhibit VZV (oka) induced cytopathogenicity in HEL cells by 50%; conditions: Homo sapiens; read-out: MIC
HEL [18] = assay: Concentration required to cause 50% reduction in HEL cell growth.; conditions: Homo sapiens; read-out: MIC
ESM [19] = assay: Concentration required to inhibit VV induced cytopathogenicity in ESM cells by 50%; conditions: Homo sapiens; in short: as §1
HEL [20] = assay: Concentration required to cause 50% reduction in HEL cell growth; conditions: Homo sapiens

SMILES	IC50 (DNA synthesis inhibition) (ESM [1])	MIC (ESM [2])	EC50 (ESM [3])	50% inhibitory concentration against virus-induced cytopathogenicity (EC50) (ESM [4])	EC50 for inhibiting virus-induced cytopathogenicity (ESM [5])	EC50 (ESM [6])	EC50 (ESM [7])	EC50 (50% inhibition of virus cytopathogenicity) (ESM [8])	MIC (ESM [9])	MIC (ESM [10])	MIC (ESM [11])	EC50 (HEL [12])	MIC (HEL [13])	EC50 (HEL [14])	MIC (HEL [15])	EC50 (HEL [16])	EC50 (HEL [17])	50% cell growth inhibitory concentration (CC50) (HEL [18])	MIC (ESM [19])	MIC (HEL [20])
Cc1cn2c(O)c3ncn(COCCO)c3nc2n1	> 200 µg/mL	> 400 µg/mL	0.7 µg/mL (≈ 2.66 µM)	0.7 µg/mL	1 µg/mL	0.7 µg/mL (≈ 2.66 µM)	2 µg/mL (≈ 7.6 µM)	0.4 µg/mL	> 400 µg/mL	> 400 µg/mL	> 400 µg/mL	200 µg/mL (≈ 760 µM)	> 400 µg/mL	400 µg/mL (≈ 1520 µM)	> 400 µg/mL	25 µg/mL (≈ 95 µM)	20 µg/mL (≈ 76 µM)	> 200 µg/mL		
OCC(CO)OCn1cnc2c(O)n3ccnc3nc21	> 200 µg/mL	> 400 µg/mL	0.7 µg/mL (≈ 2.51 µM)	0.7 µg/mL	0.7 µg/mL	2 µg/mL (≈ 7.16 µM)	2 µg/mL (≈ 7.16 µM)	0.7 µg/mL	> 400 µg/mL	150 µg/mL (≈ 537 µM)	> 400 µg/mL	150 µg/mL (≈ 537 µM)	200 µg/mL (≈ 716 µM)	400 µg/mL (≈ 1430 µM)	300 µg/mL (≈ 1070 µM)	> 400 µg/mL	400 µg/mL (≈ 1430 µM)	> 200 µg/mL		
OCCOCn1cnc2c(O)n3ccnc3nc21	> 200 µg/mL	> 400 µg/mL	4 µg/mL (≈ 16 µM)	20 µg/mL	20 µg/mL	70 µg/mL (≈ 281 µM)	20 µg/mL (≈ 80.2 µM)	10 µg/mL	> 400 µg/mL	> 400 µg/mL	> 400 µg/mL	> 400 µg/mL	> 400 µg/mL	> 400 µg/mL	> 400 µg/mL	> 400 µg/mL	> 400 µg/mL	> 200 µg/mL		
CCOC(Cn1c(N)nc2c(ncn2COC(CO)CO)c1=O)OCC	> 100 µg/mL	> 400 µg/mL	20 µg/mL (≈ 53.9 µM)	70 µg/mL	20 µg/mL	70 µg/mL (≈ 188 µM)	70 µg/mL (≈ 188 µM)	20 µg/mL	> 400 µg/mL	> 400 µg/mL	> 400 µg/mL	> 400 µg/mL	> 400 µg/mL	> 400 µg/mL	> 400 µg/mL	> 400 µg/mL	> 400 µg/mL	> 200 µg/mL		
OC[C@H]1OC(n2cnc3c(O)n4ccnc4nc32)[C@H](O)[C@@H]1O (some centres not stated)	150 µg/mL (≈ 488 µM)	> 400 µg/mL	> 400 µg/mL	> 400 µg/mL	> 400 µg/mL	> 400 µg/mL	> 400 µg/mL	> 400 µg/mL	> 400 µg/mL	> 400 µg/mL		400 µg/mL (≈ 1300 µM)	400 µg/mL (≈ 1300 µM)	> 400 µg/mL	> 400 µg/mL	> 400 µg/mL	> 400 µg/mL		> 400 µg/mL	> 200 µg/mL
CCOC(Cn1c(N)nc2c(ncn2C2O[C@H](CO)[C@@H](O)[C@H]2O)c1=O)OCC (some centres not stated)	> 200 µg/mL	> 400 µg/mL	100 µg/mL (≈ 250 µM)	> 400 µg/mL	100 µg/mL	> 400 µg/mL	> 400 µg/mL	100 µg/mL	> 400 µg/mL	> 400 µg/mL	> 400 µg/mL	> 400 µg/mL	> 400 µg/mL	> 200 µg/mL	> 200 µg/mL	> 200 µg/mL	> 200 µg/mL	> 200 µg/mL		
Cc1cn2c(O)c3ncn(C4O[C@H](CO)[C@@H](O)[C@H]4O)c3nc2n1 (some centres not stated)	150 µg/mL (≈ 467 µM)	> 400 µg/mL	> 400 µg/mL	> 400 µg/mL	> 400 µg/mL	> 400 µg/mL	> 400 µg/mL	> 400 µg/mL	> 400 µg/mL	> 400 µg/mL		> 200 µg/mL	> 200 µg/mL	> 200 µg/mL	> 200 µg/mL	> 200 µg/mL	> 200 µg/mL		> 400 µg/mL	> 200 µg/mL
CCOC(Cn1c(N)nc2c(ncn2COCCO)c1=O)OCC	> 200 µg/mL	> 400 µg/mL	70 µg/mL (≈ 205 µM)	> 400 µg/mL	> 400 µg/mL	20 µg/mL (≈ 58.6 µM)	> 400 µg/mL	20 µg/mL	> 400 µg/mL	> 400 µg/mL	> 400 µg/mL	> 400 µg/mL	> 400 µg/mL	> 400 µg/mL	> 400 µg/mL	> 400 µg/mL	> 400 µg/mL	> 200 µg/mL		
Cc1cn2c(O)c3ncn(COC(CO)CO)c3nc2n1	> 200 µg/mL	> 400 µg/mL	0.07 µg/mL (≈ 0.239 µM)	0.07 µg/mL	0.07 µg/mL	0.07 µg/mL (≈ 0.239 µM)	0.07 µg/mL (≈ 0.239 µM)	0.07 µg/mL	200 µg/mL (≈ 682 µM)	20 µg/mL (≈ 68.2 µM)	> 400 µg/mL	4 µg/mL (≈ 13.6 µM)	5 µg/mL (≈ 17 µM)	15 µg/mL (≈ 51.1 µM)	50 µg/mL (≈ 170 µM)	10 µg/mL (≈ 34.1 µM)	4 µg/mL (≈ 13.6 µM)	> 200 µg/mL		
Nc1nc2c(ncn2COCCO)c(=O)[nH]1 [ACYCLOVIR]		400 µg/mL (≈ 1780 µM)							100 µg/mL (≈ 444 µM)	40 µg/mL (≈ 178 µM)	> 200 µg/mL		15 µg/mL (≈ 66.6 µM)							
Nc1nc2c(ncn2COC(CO)CO)c(=O)[nH]1 [GANCICLOVIR]		> 400 µg/mL							7 µg/mL (≈ 27.4 µM)	1 µg/mL (≈ 3.92 µM)	20 µg/mL (≈ 78.4 µM)		1 µg/mL (≈ 3.92 µM)							
